Assays:
[1] = target: T1, Sodium-dependent dopamine transporter (Homo sapiens, UniProt Q01959); assay: Ratio of dopamine uptake to dopamine binding
[2] = target: T1, Sodium-dependent dopamine transporter; assay: Binding affinity against cloned human dopamine transporter using 40-80 pM [125I]RTI.
How it was run: (§1)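 Membranes from cells expressing recombinant human transporters: DAT in C6 cells, later HEK293; SERT and NET in HEK293. Cells lysed (2 mM HEPES, 1 mM EDTA), spun at 30000g, resuspended in 0.32 M sucrose, about 15 µg protein. GF/C filtration. Duplicates; IC50 converted to Ki by Cheng-Prusoff.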

[3] = target: T2, Sodium-dependent serotonin transporter (Homo sapiens, UniProt P31645); assay: Ratio of serotonin uptake to serotonin binding
Target sequence in this assay (P31645 whole entry, looked up): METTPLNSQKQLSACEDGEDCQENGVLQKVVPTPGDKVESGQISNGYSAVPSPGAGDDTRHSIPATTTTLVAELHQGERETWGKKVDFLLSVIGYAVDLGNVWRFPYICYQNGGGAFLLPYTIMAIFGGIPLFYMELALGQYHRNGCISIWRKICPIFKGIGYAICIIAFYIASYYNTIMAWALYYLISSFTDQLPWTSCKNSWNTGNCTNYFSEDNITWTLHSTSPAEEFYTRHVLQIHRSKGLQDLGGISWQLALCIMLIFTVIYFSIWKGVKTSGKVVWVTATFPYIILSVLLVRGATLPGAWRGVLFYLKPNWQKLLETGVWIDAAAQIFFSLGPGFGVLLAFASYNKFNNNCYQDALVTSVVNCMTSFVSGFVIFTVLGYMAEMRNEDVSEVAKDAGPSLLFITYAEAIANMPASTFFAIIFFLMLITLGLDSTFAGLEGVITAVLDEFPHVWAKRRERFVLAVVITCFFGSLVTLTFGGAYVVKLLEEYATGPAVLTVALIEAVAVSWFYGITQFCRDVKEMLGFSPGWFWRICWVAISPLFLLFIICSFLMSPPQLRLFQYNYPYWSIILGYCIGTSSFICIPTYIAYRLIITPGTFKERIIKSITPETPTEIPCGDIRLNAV

[4] = target: T3, Sodium-dependent noradrenaline transporter (Homo sapiens, UniProt P23975); assay: Binding affinity against norepinephrine cloned human transporter using 40-80 pM [125I]RTI
Target sequence in this assay (P23975 whole entry): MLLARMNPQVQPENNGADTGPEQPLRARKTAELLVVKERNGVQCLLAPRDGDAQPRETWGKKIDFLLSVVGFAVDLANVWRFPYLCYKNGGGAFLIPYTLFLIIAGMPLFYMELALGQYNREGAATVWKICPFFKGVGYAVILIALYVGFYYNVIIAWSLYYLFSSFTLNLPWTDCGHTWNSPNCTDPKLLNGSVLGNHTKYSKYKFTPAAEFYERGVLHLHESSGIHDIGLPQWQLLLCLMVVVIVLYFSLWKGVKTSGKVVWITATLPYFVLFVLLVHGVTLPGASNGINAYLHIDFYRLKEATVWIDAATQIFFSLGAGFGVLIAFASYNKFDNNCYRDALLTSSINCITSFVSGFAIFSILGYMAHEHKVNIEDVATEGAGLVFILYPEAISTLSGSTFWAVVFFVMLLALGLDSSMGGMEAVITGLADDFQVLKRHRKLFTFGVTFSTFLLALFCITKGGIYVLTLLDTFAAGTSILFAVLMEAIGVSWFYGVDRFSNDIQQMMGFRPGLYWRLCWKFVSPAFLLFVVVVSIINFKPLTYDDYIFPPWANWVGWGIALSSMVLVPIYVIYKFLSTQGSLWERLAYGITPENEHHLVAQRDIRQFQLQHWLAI

[5] = target: T2, Sodium-dependent serotonin transporter; assay: Binding affinity against cloned serotonin human transporter using 40-80 PM [125I]RTI; how it was run: as §1
Target sequence in this assay (P31645 whole entry): as the sequence (P31645 whole entry, looked up) above

[6] = target: T3, Sodium-dependent noradrenaline transporter; assay: Inhibition of reuptake of [3H]-NE (20 nM) by norepinephrine transporter
Target sequence in this assay (P23975 whole entry): as the sequence (P23975 whole entry) above

[7] = target: Monoamine transporters; serotonin & dopamine (Homo sapiens) (UniProt P31645+Q01959); assay: Ratio of inhibition of serotonin uptake to inhibition of dopamine uptake; type: protein assay
[8] = target: T1, Sodium-dependent dopamine transporter; assay: Inhibition of reuptake of [3H]DA (20 nM) by dopamine transporter
How it was run: (§2)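 Uptake used whole confluent cells: hSERT in HEK293; hDAT in C6, later HEK293. Cells were washed and scraped in PBS at 25 °C, then preincubated 10 min with drug in Krebs HEPES at 25 °C. [3H]5HT or [3H]DA was added at 20 nM final for 10 min, then filtered on 0.05% polyethylenimine-soaked filters. Six drug concentrations, each in triplicate.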

[9] = target: T2, Sodium-dependent serotonin transporter; assay: Inhibition of reuptake of [3H]5-HT (20 nM) by serotonin transporter; how it was run: as §2
Target sequence in this assay (P31645 whole entry): as the sequence (P31645 whole entry, looked up) above

Mus musculus = organism: Mus musculus; assay: Effective dose on 8 hr locomotor assay in mice (value is standard error of the population of 72 independent determinations); type: functional
How it was run: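 Groups of 8 nonhabituated male Swiss-Webster mice (Hsd:ND4, 2-3 months), dosed ip in 0.9% saline vehicle just before testing. Horizontal photobeam breaks counted in 10-min bins for 8 h from 0800 h, one mouse per chamber.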

[10] = Effective dose for generalization to 10 mg/kg cocaine in rat (value is standard error of the population of 88 independent determinations); type: functional
[11] = target: T3, Sodium-dependent noradrenaline transporter; assay: Ratio of norepinephrine uptake to norepinephrine binding
Target sequence in this assay (P23975 whole entry, looked up): as the sequence (P23975 whole entry) above

Chain of Monoamine transporters; serotonin & dopamine (Homo sapiens) (P31645 whole entry, looked up): as the sequence (P31645 whole entry, looked up) above
Chain of Monoamine transporters; serotonin & dopamine (Homo sapiens) (Q01959 whole entry, looked up): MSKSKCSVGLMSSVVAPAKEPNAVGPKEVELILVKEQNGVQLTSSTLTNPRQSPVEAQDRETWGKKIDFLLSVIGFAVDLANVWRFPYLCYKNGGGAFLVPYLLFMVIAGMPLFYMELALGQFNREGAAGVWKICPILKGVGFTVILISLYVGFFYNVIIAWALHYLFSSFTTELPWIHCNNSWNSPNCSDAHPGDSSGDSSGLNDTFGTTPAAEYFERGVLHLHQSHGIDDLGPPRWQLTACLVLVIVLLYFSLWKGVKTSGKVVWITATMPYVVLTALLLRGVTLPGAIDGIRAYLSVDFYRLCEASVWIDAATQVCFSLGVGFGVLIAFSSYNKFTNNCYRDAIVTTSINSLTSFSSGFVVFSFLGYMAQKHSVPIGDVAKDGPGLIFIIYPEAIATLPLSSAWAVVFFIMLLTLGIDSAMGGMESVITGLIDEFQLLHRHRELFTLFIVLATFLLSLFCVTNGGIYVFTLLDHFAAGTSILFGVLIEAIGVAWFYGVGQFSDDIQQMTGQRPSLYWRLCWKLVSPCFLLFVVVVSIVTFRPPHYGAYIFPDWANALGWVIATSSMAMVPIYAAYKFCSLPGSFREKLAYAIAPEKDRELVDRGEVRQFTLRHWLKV
T1 sequence (Q01959 whole entry): as the sequence (Q01959 whole entry, looked up) above

| Structure (SMILES) | Ratio [1] | Ki [2] [nM] | Ratio [3] | Ki [4] [nM] | Ki [5] [nM] | IC50 [6] [nM] | Ratio [7] | IC50 [8] [nM] | IC50 [9] [nM] | ED50 (Mus musculus) [mg/kg] | ED50 [10] [mg/kg] | Ratio [11] |
| --- | --- | --- | --- | --- | --- | --- | --- | --- | --- | --- | --- | --- |
| CC(C)N(C)[C@H]1C[C@@H](c2ccc(Cl)c(Cl)c2)c2ccccc21 | 1.4 | 680 | 25 | 650 | 73 | 1800 | 1.9 | 960 | 1800 |  |  |  |
| CCN[C@H]1C[C@@H](c2ccc(Cl)c(Cl)c2)c2ccccc21 | 11 | 140 | 4 |  | 4.7 | 170 | 0.02 | 1000 | 19 |  |  |  |
| CC(C)N(C)[C@@H]1C[C@@H](c2ccc(Cl)c(Cl)c2)c2ccccc21 | 1.1 | 180 | 34 | 260 | 44 | 420 | 7.9 | 190 | 1500 | 2.9 | 3.3 |  |
| CC(C)N[C@@H]1C[C@@H](c2ccc(Cl)c(Cl)c2)c2ccccc21 | 1.6 | 32 | 2.6 | 110 | 93 | 75 | 4.7 | 51 | 240 | 3.1 |  | 0.68 |
| CCCN(C)[C@H]1C[C@@H](c2ccc(Cl)c(Cl)c2)c2ccccc21 (relative stereo) | 0.83 |  | 4 | 2000 | 200 | 540 | 0.8 | 1000 | 810 |  |  | 0.27 |
| CC(C)(C)N[C@H]1C[C@@H](c2ccc(Cl)c(Cl)c2)c2ccccc21 (relative stereo) | 2.3 | 650 |  | 1100 | 1700 | 1800 |  | 1500 | > 10000 |  |  | 1.6 |
| Clc1ccc([C@@H]2C[C@@H](NCc3ccccc3)c3ccccc32)cc1Cl (relative stereo) | 1.6 | 80 |  | 460 | 380 | 2600 |  | 130 | > 10000 | > 20 |  |  |
| CCCN[C@@H]1C[C@@H](c2ccc(Cl)c(Cl)c2)c2ccccc21 (relative stereo) | 0.24 | 220 | 3.7 | 55 | 130 | 130 | 9.1 | 53 | 480 | 8.1 | 2.3 | 2.4 |
| CCCN[C@H]1C[C@@H](c2ccc(Cl)c(Cl)c2)c2ccccc21 (relative stereo) | 2.2 | 280 | 2.6 | 540 | 500 | 630 | 2.1 | 620 | 1300 |  |  | 1.2 |
| CCN(C)[C@@H]1C[C@@H](c2ccc(Cl)c(Cl)c2)c2ccccc21 (relative stereo) | 6.9 | 39 | 1.5 | 250 | 16 | 150 | 0.089 | 270 | 24 | 2.7 |  | 0.6 |
| Clc1ccc([C@@H]2C[C@H](NCc3ccccc3)c3ccccc32)cc1Cl (relative stereo) |  | 1100 |  | 4800 | 2100 | > 10000 |  | 5300 | > 10000 |  |  |  |
| CN(C)[C@H]1C[C@@H](c2ccc(Cl)c(Cl)c2)c2ccccc21 (relative stereo) | 8.7 | 63 | 2.3 | 150 | 2.4 | 86 | 0.01 | 550 | 5.5 |  |  |  |
| CCN[C@@H]1C[C@@H](c2ccc(Cl)c(Cl)c2)c2ccccc21 (relative stereo) | 7.5 | 8.1 | 6.5 | 48 | 2 | 28 | 0.21 | 61 | 13 | 1 |  |  |
| CN([C@@H]1C[C@@H](c2ccc(Cl)c(Cl)c2)c2ccccc21)C(C)(C)C (relative stereo) | 3 | 890 |  | 440 | 4700 | 1000 |  | 2700 | > 10000 |  |  |  |
| CCN(C)[C@H]1C[C@@H](c2ccc(Cl)c(Cl)c2)c2ccccc21 (relative stereo) | 0.8 | 660 | 5.5 | 2400 | 13 | 4400 | 0.14 | 530 | 72 |  |  | 1.8 |
| CN(Cc1ccccc1)[C@H]1C[C@@H](c2ccc(Cl)c(Cl)c2)c2ccccc21 (relative stereo) |  | > 10000 | 2.3 | > 10000 | 300 | > 10000 |  |  | 700 |  |  |  |
| CN(C)[C@@H]1C[C@@H](c2ccc(Cl)c(Cl)c2)c2ccccc21.O=C(O)/C=C\C(=O)O (relative stereo) |  | 19 |  | 95 | 0.33 | 34 |  | 200 | 65 | 2.4 | 1.3 |  |
| CN(Cc1ccccc1)[C@@H]1C[C@@H](c2ccc(Cl)c(Cl)c2)c2ccccc21 (relative stereo) | 4.6 | 120 | 21 | 2800 | 180 | 1600 | 6.7 | 550 | 3700 | 5.7 |  |  |
| CCCN(C)[C@@H]1C[C@@H](c2ccc(Cl)c(Cl)c2)c2ccccc21 (relative stereo) | 1.4 | 250 | 2.1 | 400 | 91 | 640 | 0.56 | 340 | 190 | 1.7 | 1.5 | 1.6 |
| CC(C)(C)N[C@@H]1C[C@@H](c2ccc(Cl)c(Cl)c2)c2ccccc21 (relative stereo) | 2.8 | 130 | 4.2 | 150 | 740 | 310 | 8.4 | 370 | 3100 | > 28 |  | 2.1 |
| CN([C@H]1C[C@@H](c2ccc(Cl)c(Cl)c2)c2ccccc21)C(C)(C)C (relative stereo) |  | 2800 |  | 2200 | > 10000 | > 10000 |  | > 10000 |  |  |  |  |
| CC(C)N[C@H]1C[C@@H](c2ccc(Cl)c(Cl)c2)c2ccccc21 (relative stereo) | 3.1 | 450 | 2.3 | 3500 | 130 | 1500 | 0.21 | 1400 | 300 |  |  | 0.43 |
| CN(C)[C@@H]1C[C@@H](c2ccc(Cl)c(Cl)c2)c2ccccc21 (relative stereo) | 11 |  | 200 |  |  |  | 0.033 |  |  |  |  |  |
| CN[C@@H]1C[C@@H](c2ccc(Cl)c(Cl)c2)c2ccccc21 (relative stereo) [(R,S)-INDATRALINE] |  |  |  |  |  |  |  |  |  | 1.2 |  |  |
| CN(C)[C@@H]1C[C@@H](c2ccc(Cl)c(Cl)c2)c2ccccc21 (stereo in doubt; (+)) [listing 1 of 2 here] |  | 8.7 |  | 52 | 0.06 | 21 |  | 120 | 6.3 | 0.96 |  |  |
| CN(C)[C@@H]1C[C@@H](c2ccc(Cl)c(Cl)c2)c2ccccc21 (stereo in doubt; (+)) [listing 2 of 2 here] | 14 |  | 110 |  |  |  | 0.053 |  |  |  |  |  |
| CN(C)[C@@H]1C[C@@H](c2ccc(Cl)c(Cl)c2)c2ccccc21 (stereo in doubt; (-)) [listing 1 of 2 here] |  | 38 |  | 130 | 3.6 | 130 |  | 650 | 130 |  |  |  |
| CN(C)[C@@H]1C[C@@H](c2ccc(Cl)c(Cl)c2)c2ccccc21 (stereo in doubt; (-)) [listing 2 of 2 here] | 17 |  |  |  |  |  | 0.02 |  |  |  |  |  |
| COC(=O)[C@H]1[C@@H](OC(=O)c2ccccc2)C[C@@H]2CC[C@H]1N2C [COCAINE] |  |  |  |  |  |  |  |  |  | 7.92 | 3.61 |  |

Reference: ChEMBL document CHEMBL1133565 (J Med Chem, 2000)
